Among the data in PubChem BioAssay AID561 (The Scripps Research Institute Molecular Screening Center, 2006) are inhibition values, retold here.

For orientation: inhibition means the relative decrease from the control value, in per cent.

Screen size: about 65,000 compounds; about 280 (0.43%) were called active. This is one part of a sample in which actives are shown more often than they occur.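 Rule for the calls: active = inhibition above the mean of all tested compounds plus 3 SD (cut at about 52% in these data); inactive = the rest.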

The target of this test is Nuclear receptor ROR-alpha (Homo sapiens) (UniProt P35398). As to the kind of experiment: inhibitors of orphan receptor RORA, primary screen, cell-based, luminescence (AID 561). The settings on record: CHO-K1 Gal4-RORA LBD luciferase reporter, at 10 µM, active compounds read high. Put shortly: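 Test system: CHO-K1 cells with Gal4-hRORA LBD fusion and pG5-luc reporter / Compound: single concentration per compound, 10 µM final / Schedule: 20 h compound treatment, 37 °C / Signal: luminescence from basal luciferase reporter expression / Read-out: % inhibition / Control set: mock-transfected cells as 100%, +RORA DMSO cells as 0% / Replicates: tested once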
Sequence of Nuclear receptor ROR-alpha (Homo sapiens) (P35398 whole entry, looked up, the tested form may be a part): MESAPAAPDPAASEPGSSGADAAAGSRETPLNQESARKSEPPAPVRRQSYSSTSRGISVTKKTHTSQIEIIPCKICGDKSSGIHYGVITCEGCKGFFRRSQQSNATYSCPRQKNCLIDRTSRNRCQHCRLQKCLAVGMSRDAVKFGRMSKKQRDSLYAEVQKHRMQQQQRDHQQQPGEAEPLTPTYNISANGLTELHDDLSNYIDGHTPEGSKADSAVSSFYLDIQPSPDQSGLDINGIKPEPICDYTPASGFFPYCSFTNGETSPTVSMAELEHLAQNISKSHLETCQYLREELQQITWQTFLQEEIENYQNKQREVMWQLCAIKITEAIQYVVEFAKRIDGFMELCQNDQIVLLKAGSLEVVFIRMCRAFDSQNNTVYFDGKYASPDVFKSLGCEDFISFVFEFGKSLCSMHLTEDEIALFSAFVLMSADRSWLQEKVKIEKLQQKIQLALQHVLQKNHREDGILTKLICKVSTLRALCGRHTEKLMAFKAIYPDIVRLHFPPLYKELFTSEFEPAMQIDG
A general note: A reporter such as luciferase makes a cellular process visible.
Regarding `Cn1c(SCc2c(F)cccc2Cl)nnc1-c1cnccn1`, the inhibition was -62.8% (inactive).

As for `CNC(=O)CN1C(=O)c2ccccc2S1(=O)=O`, the inhibition is -15% (inactive). The same measure for `COCCCNC(=O)C1CC(=O)N(c2ccc(C)cc2)C1` (centres undefined): -6.1% (inactive); for `CC(=O)NC(Cc1ccc(F)cc1)C(=O)O` (centres undefined): 4.4% (inactive); for `O=C(c1cc(-c2cccs2)on1)N1CCCCC1`: -63.4% (inactive). In the case of `COCn1c(COc2ccccc2)nc2ccccc21` it was -53.4% (inactive); in that of `CCC(=O)Oc1cccc(C(=O)Nc2ccc(-c3nnc(-c4ccco4)o3)cc2)c1`, -112% (inactive). As to `CCC1(C)Cc2c(sc3nc4n(c(=O)c23)CCCS4)CO1` (centres undefined), the inhibition was -15.7% (inactive).

With `CCOc1ccccc1NC(=O)CCN1CCN(S(=O)(=O)c2ccc(OC)cc2)CC1`, the inhibition is 0.6% (inactive). The same measure for `Cn1c(=O)c(C(=O)Nc2ncccn2)c(O)c2ccccc21`: -61% (inactive). In the case of `COc1ccc(-n2ncc3c(N4CCc5ccccc54)ncnc32)cc1`, the inhibition is -50.3% (inactive). The same measure for `Fc1c(F)c(C(F)(F)F)c(F)c(F)c1N1CCN(c2ccc3nnc(C(F)(F)F)n3n2)CC1`: 6.9% (inactive); for `Cc1cccc(OCc2nnc(SCc3nc4cc(C(F)(F)F)ccc4c(=O)[nH]3)o2)c1`: 16.5% (inactive); for `COC(=O)Cc1cc(=O)n(-c2nc3ccccc3s2)[nH]1`: 10.2% (inactive). In the case of `CC[C@]1(O)CC2CN(CCc3c([nH]c4ccccc34)[C@@](C(=O)OC)(c3cc4c(cc3OC)N(C=O)[C@H]3[C@@](O)(C(=O)OC)[C@H](OC(C)=O)[C@]5(CC)C=CCN6CC[C@]43[C@@H]65)C2)C1` (some centres undefined) it was 54% (active).

In the case of `COc1ccc(N=Cc2c(O)[nH]c3ccccc23)cc1OC`, the inhibition is -55.7% (inactive). For `CC[C@H]1CN2CCc3cc(OC)c(OC)cc3[C@@H]2C[C@@H]1C[C@H]1NCCc2cc(OC)c(OC)cc21`, the inhibition was 95.3% (active). The same measure for `Cc1ccc(Cc2nc(-c3cccc(C)c3)no2)cc1`: -51.5% (inactive); for `CCOc1ccccc1N(CC(=O)NC1CCCCC1)C(=O)CCCC(=O)Nc1ccccn1`: -9% (inactive); for `Cn1c(=NC(=O)c2ccco2)sc2cccc(F)c21`: -61.5% (inactive). The same measure for `O=C(Nc1nc(-c2ccncc2)cs1)C1COc2ccccc2O1` (centres undefined): -15.8% (inactive).

For the compound `CN(C)c1nc(N)nc(CSc2nnnn2-c2cccc3ccccc23)n1`, the inhibition is 53.2% (active). As to `C(=C\c1ccccc1)/CSc1nnc(-c2cccnc2)n1Cc1ccco1`, the inhibition was -2.8% (inactive).

As to `COCCCN(C(=O)Cn1ncc2c(=O)oc3ccc(C)cc3c21)C(C)c1ccncc1` (centres undefined), the inhibition was -5.6% (inactive). With `CCCN(c1ccc(C(C)C)cc1)S(=O)(=O)c1c(C)[nH]c(=O)[nH]c1=O`, the inhibition was -10.6% (inactive). In the case of `COc1cccc(N2CCN(C(=O)C3CCCN(S(=O)(=O)c4cnc[nH]4)C3)CC2)c1` (centres undefined) it was 4.9% (inactive); in that of `O=C(Nc1cccnc1)c1noc2c1CCCCC2`, 19.3% (inactive). The same measure for `CSc1ccc(NC(=O)N2CC(C)OC(C)C2)cc1` (centres undefined): 9.2% (inactive); for `O=C(NC1=NCCS1)c1ccc(Cl)s1`: -80.1% (inactive).

For `Cc1cc(Cl)c(S(=O)(=O)Nc2ccc3c(c2)OCCO3)cc1OCC(N)=O`, the inhibition is 22.5% (inactive).

`Cc1nc2nc(COc3ccccc3)[nH]n2c(=O)c1C`: the inhibition is -0.2% (inactive). The same measure for `OCCCNC(c1ccccc1)c1ccc(O)cc1` (centres undefined): 24.8% (inactive); for `O=c1[nH]c(-c2ccccc2)c(-c2ccccc2)[nH]1`: 23.5% (inactive). The same measure for `O=C(Cc1c(F)cccc1Cl)N1CCN(C(=O)c2ccco2)CC1`: 14.5% (inactive); for `O=C1c2oc3ccccc3c(=O)c2C(c2cccc(O)c2)N1c1ccccn1` (centres undefined): -9.5% (inactive); for `COc1ccccc1CNC(=O)C1CCCN(S(=O)(=O)c2cccc3cccnc23)C1` (centres undefined): 5.2% (inactive). In the case of `NC(=O)CSC1=Nc2ccccc2C2=NC(CCC(=O)NCc3ccc(F)cc3)C(=O)N12` (centres undefined) it was 17.5% (inactive); in that of `O=c1oc2cc(O)ccc2cc1-c1ccc(F)cc1`, -61.8% (inactive). As for `CCSc1nc(C)nc2c1oc1ccccc12`, the inhibition was -1% (inactive).

As for `CC(C)c1ccc(NC(=O)NC2CCCCC2)cc1`, the inhibition was -85.1% (inactive).

`OCCCN1c2ccccc2Nc2nnc(-c3ccccc3)cc21`: the inhibition is -56.8% (inactive).

For the compound `CCc1c(C)sc(NC(=O)c2ccc(Br)o2)c1C(=O)OC`, the inhibition was 3.7% (inactive).

Regarding `COc1ccc(CN(C(=O)c2cccs2)c2nccs2)cc1OC`, the inhibition is -6.9% (inactive). The same measure for `CS(=O)(=O)c1ccc2nc(NC(=O)C3C4C=CC(C4)C3C(=O)O)sc2c1` (centres undefined): 0.6% (inactive); for `Cc1ccsc1C(=O)OCC(=O)c1cc(C)n(CC2CCCO2)c1C` (centres undefined): 85.1% (active).

As for `Cc1ccc(F)cc1NC(=O)Cc1nn(C)c(=O)c2ccccc12`, the inhibition was 53.5% (active). The same measure for `O=C(CCC(=O)c1cccs1)NCc1ccccc1`: 2.2% (inactive); for `CN(C)c1cc(N)c2ccccc2n1` (tested in a mixture with another compound): -3.2% (inactive). In the case of `OC(COc1ccc2ccccc2c1)CN1CCOCC1` (centres undefined) it was -16.8% (inactive); in that of `Cc1ccc(CCNC(=O)C2CCN(S(=O)(=O)N3CCCC3)CC2)cc1`, 2.2% (inactive); in that of `CC1CCC(NC(=O)c2ccc(N3CCCC3=O)cc2)CC1` (centres undefined), -61.7% (inactive). Consider `CCCOC(=O)c1[nH]c2c(c1C)C(=O)CC(c1cc(OC)c(OC)c(OC)c1)C2` (centres undefined), for which the inhibition is 61.1% (active).

For `Cc1ccc(CNC(=O)C2CCCN(S(C)(=O)=O)C2)cc1` (centres undefined), the inhibition is -3.7% (inactive). The same measure for `Cc1noc(C)c1COC(=O)Cn1c(C)nc2ccccc21`: -0.6% (inactive); for `O=C(Nc1cccc(-c2nnc(-c3ccccc3)o2)c1)C1CCCO1` (centres undefined): -61.1% (inactive). The same measure for `COC(=O)CCSc1nccn1Cc1ccccc1`: 7.6% (inactive); for `O=C(OC1CCOC1=O)c1ccc(-c2nc3ccccc3s2)s1` (centres undefined): 60.6% (active). The same measure for `Nc1ccc(-c2nnc(-c3ccc(-c4ccccc4)cc3)o2)cc1`: -60.7% (inactive); for `c1c2c(cc3sc(N4CCCCC4)nc13)OCCO2`: 75.4% (active); for `OC1CN=C2Sc3ccccc3N2C1` (centres undefined): 10.5% (inactive). For the compound `Cc1ccc(C(c2nnnn2C(C)(C)C)N2CCc3ccccc3C2)cc1` (centres undefined), the inhibition was -0.2% (inactive).

Take `O=C(CN1C(=O)c2ccccc2S1(=O)=O)N1CCc2ccccc21`: the inhibition is 37.4% (inactive). In the case of `O=C(Nc1ccc2c(c1)OCO2)C1CC(c2c(F)cccc2Cl)=NO1` (centres undefined) it was -2.1% (inactive). The same measure for `CCOC(=O)c1ccc(NC(=O)Cn2nnc(-c3ccc(C)cc3)n2)cc1`: -41.7% (inactive); for `O=C(Nc1ccc(Cl)cc1)c1ccsn1`: -59.5% (inactive). In the case of `C=C(C)CSc1nc(N)c2c3c(sc2n1)CCC3` it was -56.2% (inactive); in that of `CNC(=O)CSc1nnnn1-c1ccc(C)cc1C`, 14% (inactive). As to `CCN1C(=O)/C(=C2\SC(N3CCCCC3)=NC2=O)c2ccccc21`, the inhibition was -84.9% (inactive). The same measure for `CC1(C)NC(=O)N(CCOc2cccc(Oc3ccccc3)c2)C1=O`: -0.4% (inactive). The same measure for `CC(C)OCCCNc1ncnc2c1[nH]c1ccc(F)cc12`: 75.5% (active); for `O=C(NCCN1CCOCC1)c1ccc2c(c1)ncn2C1CCCC1`: -3.7% (inactive).

As to `COCCCNC(=O)Cn1cc(C(=O)C2CC2)c2ccccc21`, the inhibition is -7.6% (inactive). For `COc1ccc(Nc2oc(-c3ccccc3Cl)nc2C#N)cc1`, the inhibition is -98.6% (inactive). In the case of `Cc1ccc2nc(NC(=O)C3CCN(S(=O)(=O)c4ccc5c(c4)oc(=O)n5C)CC3)sc2c1` it was -2.8% (inactive); in that of `CN(c1ccc(C(=O)NCCC2=CCCCC2)cc1)S(C)(=O)=O`, -63% (inactive). The same measure for `COc1ccc(C)c2sc(=NC(=O)c3ccc(C#N)cc3)n(C)c12`: -84.6% (inactive); for `CCOC(=O)Cc1c(C)nc2c(C#N)c(C)nn2c1C`: -2.8% (inactive). The same measure for `CCOC(=O)N1CCN(C(=O)C2CCN(c3ncnc4c3sc3cccc(F)c34)CC2)CC1`: 75.2% (active); for `Cn1c(-c2ccco2)nc2cc3ccccc3cc21`: 68.8% (active).

Regarding `Cc1ccccc1OCC(=O)Nc1ccc(N2CCN(C(=O)C(C)C)CC2)c(Cl)c1`, the inhibition is 52% (active). The same measure for `CCC(CC)C(=O)Nc1cccc(C(=O)N2CCCC2)c1`: -11% (inactive); for `CCOc1ccc(S(=O)(=O)N(CC(=O)O)c2ccccc2)cc1`: 0% (inactive).

On to `Cc1cc(C)nc(N2CCN(c3ncnc4c3oc3ccccc34)CC2)n1`, for which the inhibition was 7.6% (inactive). In the case of `O=C1C(C=NCC2CCCO2)=C(O)c2ccccc21` (centres undefined) it was -48.7% (inactive); in that of `COc1ccccc1-c1cc(C(=O)N2CCCCC2)no1`, -56.5% (inactive). The same measure for `Cc1nc2ccc(S(=O)(=O)NCC(=O)NCCN3CCCCC3C)cc2s1` (centres undefined): 6.1% (inactive); for `COc1ccc(C(=O)Nc2ccc3c(c2)OCO3)cc1OC`: -69.8% (inactive); for `Cc1ccc(Oc2nc3ccccc3n3c(C)nnc23)cc1`: -9.5% (inactive). In the case of `COc1ccc(OCc2cccc(C(=O)N3CCCC3)c2)cc1` it was -8.9% (inactive).

With `Cc1cccc(NC(=O)CSc2nc3c(c(=O)[nH]2)CCC3)c1C`, the inhibition is 0.6% (inactive). In the case of `CCN(CC)S(=O)(=O)c1cc(C(=O)Nc2ccccn2)ccc1C` it was -59.6% (inactive).

For `Cc1ccc(Cn2ccc(NC(=O)C3C4CCC(C4)C3C(=O)O)n2)cc1` (centres undefined), the inhibition is -14.2% (inactive). In the case of `COc1cc(C2C(C(=O)Nc3ccccc3OC)=C(C)Nc3ncnn32)ccc1O` (centres undefined) it was -9.5% (inactive); in that of `C=CCn1c(C(C)NC(=O)CC)nc2ccccc21` (centres undefined), -12.3% (inactive). For the compound `CC(=O)Nc1ccc(-c2cn3cccnc3n2)cc1`, the inhibition is -27% (inactive). Turning to `CC(C)Cc1cc(C(=O)NCCc2ccccc2)no1`, the inhibition is -23.2% (inactive). In the case of `CCS(=O)(=O)N1CCCC(C(=O)NCc2ccc(C)cc2)C1` (centres undefined), the inhibition was 5.2% (inactive). The same measure for `O=C(C1CCN(c2nnc(-n3cccc3)s2)CC1)N1CCc2ccccc2C1`: 8.1% (inactive); for `COc1ccccc1NC(=O)c1ccc(C)s1`: -48.9% (inactive).
